This is an account of results in PMC3409840 (ACS medicinal chemistry letters, 2012).

The nature of series [1]: Solubility under the NF-κB reporter assay conditions. The class given is physicochemical. The conditions noted are these: 50 µM screen.
A further series deals with IL-8. Nature of the series: Secreted IL-8 protein by ELISA in TNF-α-induced DU-145 cells. The format is cell-based, human. Summed up: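 DU-145 cells dosed with DMSO vehicle or test compound (100 μM and 33 μM), followed by TNF-α induction of the NF-κB pathway. Non-induced and induced vehicle controls were included. Secreted IL-8 protein in the cell medium was quantified by ELISA.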

The nature of series [2]: NMR-based thiol reactivity assay with cysteamine. The conditions noted are these: two molar equivalents of cysteamine, DMSO-d6/D2O PBS, 1H NMR.
The test system of series [3] is p65. Description: Western blot of p65 in nuclear lysate of NF-κB-induced DU-145 cells. The class given is cell-based, human. Summed up:
(§1)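 Cells were dosed with test compound at 100 μM or 25 μM, or with DMSO vehicle, and the NF-κB pathway was then induced with TNF-α. Controls were noninduced and TNF-α-induced cells, both given vehicle.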

Another series has as its system DU-145. Nature of the series: Cellular cytotoxicity by Alamar Blue staining, DU-145. Conditions: for IC50 against DU-145 relative to reported IC50 of cryptocaryone: fold higher than cryptocaryone. The format is cell-based, human.
For series [4], the system named is p65. Nature of the series: Western blot of p65 in nuclear lysate of NF-κB-induced CCRF-CEM cells. The format is cell-based, human. The method, boiled down: as §1
A further series relates to IL-8 mRNA. Nature of the series: Semi-quantitative RT-PCR of IL-8 mRNA in TNF-α-induced DU-145 cells. The class given is cell-based, human. Conditions: 33 µM, lowest concentration tested. The method, boiled down: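 DU-145 cells given DMSO vehicle or test compound (100 μM and 33 μM), then induced with TNF-α, alongside non-induced and induced controls. IL-8 mRNA was assessed by semiquantitative (traditional) RT-PCR, with GAPDH mRNA amplified as the reference transcript.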

The next series deals with NF-κB. Description: NF-κB luciferase reporter assay in A549 cells induced with TNF-α. The class given is cell-based, human. The method, boiled down:
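A549 lung cancer cells carrying a stably transfected luciferase reporter behind six consensus NF-κB binding-site repeats. Cells induced with TNF-α and treated with test compound at 100, 50 and 10 μM (preliminary screen at 50 μM). Non-induced and TNF-α-induced wells serve as controls. Read-out is luciferase signal. Cell viability was checked in parallel under identical conditions.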

The next series has as its system RWPE-1. Nature of the series: Cellular cytotoxicity by Alamar Blue staining, RWPE-1. The class given is cell-based, human. The conditions noted are these: mean ± SD.
Another series deals with Vero. Nature of the series: Cellular cytotoxicity by Alamar Blue staining, Vero. Conditions: mean ± SD. The class given is cell-based, African green monkey.
The next series concerns CCRF-CEM. Description: Cellular cytotoxicity by Alamar Blue staining, CCRF-CEM. The format is cell-based, human. The conditions noted are these: 48-hr cytotoxicity assay, mean ± SD.
For another series, the system named is IκBα. Conditions: 16 µM; cited from earlier work.

Regarding `CO[C@@]12C=C(Br)C(=O)C[C@@H]1/C(=C(/OC(C)=O)c1ccccc1)CC2` (racemic) [Compound 4], the “solubility under the assay conditions” value in [1] is “poorly soluble under the assay conditions”.

Turning to `CC(=O)O/C(=C1\CO[C@]2(C)C=CC(=O)C[C@H]12)c1ccccc1` (racemic) [Compound 10], the “secreted IL-8 levels” value in the series with IL-8 (33 µM) is 3,480 pg/mL. The “time to disappearance of vinyl proton doublets after cysteamine addition” value in [2] is not above 5 min. Besides, the “inhibition of nuclear translocation of p65” value with p65 [3] (25 µM) is listed as “Partial inhibition of p65 nuclear translocation”; in the series with p65 [3] (100 µM), “completely inhibited nuclear translocation of p65”; in the series with p65 [4] (25 µM), “Partial inhibition of p65 nuclear translocation”; with p65 [4] (100 µM), “completely inhibited nuclear translocation of p65”. Besides, the “IC50 against DU-145 relative to reported IC50 of cryptocaryone” value in the series with DU-145 is recorded as “approximately 15 fold”.

As for `CC(=O)O/C(C)=C1\CO[C@]2(c3ccccc3)C=CC(=O)C[C@H]12` (racemic) [Compound 11], the “secreted IL-8 levels” value with IL-8 (33 µM) is recorded as 2,970 pg/mL. For the same compound, the “effect on IL-8 protein levels (in words)” value in the series on IL-8 (highest concentration tested (100 µM)) is reported as “depleted IL-8 protein levels to nearly undetectable levels”. The “IL-8 mRNA production (in words)” value in the series on IL-8 mRNA was “visibly lower levels than that of 10”. Also, the “inhibition of nuclear translocation of p65” value was “Partial inhibition of p65 nuclear translocation” in the series on p65 [3] (25 µM), “completely inhibited nuclear translocation of p65” in the series on p65 [3] (100 µM), “Partial inhibition of p65 nuclear translocation” in the series on p65 [4] (25 µM) and “completely inhibited nuclear translocation of p65” in the series on p65 [4] (100 µM). Besides, the “enhancement in potency compared with racemic 11” value with NF-κB (50 µM) is 2 fold. Besides, the “IC50 against DU-145 relative to reported IC50 of cryptocaryone” value with DU-145 is on record as “approximately 15 fold”.

As to `CC(=O)O/C(=C1\CO[C@]2(C)CCC(=O)C[C@H]12)c1ccccc1` (racemic) [Compound 12], the “secreted IL-8 levels” value in the series with IL-8 (100 µM) is 4,900 pg/mL. Further, the “IC50 RWPE-1” value in the series with RWPE-1 was “no appreciable toxicity”. For the same compound, in the series with Vero, the “IC50 Vero” value was “no appreciable toxicity”. Also, in the series with CCRF-CEM, the “IC50 CCRF-CEM” value is on record as “no appreciable toxicity”. The “decrease in potency compared to 11” value with NF-κB (100 µM) is recorded as ~ 4 fold. In the series with NF-κB (100 µM, highest concentration tested), the “reduction of NF-κB activity” value was 24%. Besides, the “IC50 DU-145” value in the series on DU-145 (48-hr cytotoxicity assay, Alamar Blue, mean ± SD) is recorded as “no appreciable toxicity”.

For `O=C1C[C@@H]2/C(=C(O)\C=C\c3ccccc3)C(=O)C=C[C@@H]2O1` [cryptocaryone], in the series on IκBα, the “inhibition of IκBα degradation (in words)” value was “inhibit the degradation of IκBα”.
